Reference: ChEMBL document CHEMBL3425469, “Discovery of imidazo[2,1-b]thiazole HCV NS4B inhibitors exhibiting synergistic effect with other direct-acting antiviral agents” (J Med Chem, 2015)

Key:
Hepatitis C virus [1] = experiment: Antiviral activity against Hepatitis C virus genotype 1b Con 1 infected in human HuH7 cells at 5 nM after 72 hrs by luciferase assay in presence of 7.5 uM clemizole; type: functional, Hepacivirus hominis, Huh-7
In short: (§1)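 Huh-7 cells stably carrying a GT1b Con1 bicistronic luciferase replicon, seeded at 8000 cells/well. The test compound and the partner DAA are dosed orthogonally at various concentrations, final 0.5% DMSO, then incubated 72 h at 37°C. Bright-Glo luciferase read-out gives replicon inhibition as % of untreated control. Cytotoxicity is checked in parallel by CellTiter-Fluor. CI and DRI are derived by the Chou–Talalay median-effect method.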

Hepatitis C virus [2] = experiment: Antiviral activity against Hepatitis C virus genotype 1b Con 1 infected in human HuH7 cells at 160 nM after 72 hrs by luciferase assay in presence of 0.16 nM daclatasvir; type: functional, Hepacivirus hominis, Huh-7
In short: (§2)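 Stable Con1 GT1b bicistronic luciferase replicon in Huh-7 cells, 8000 cells/well. Test compound and a marketed DAA or clemizole added alone or together at varied concentrations, 0.5% DMSO final. 72 h at 37°C, then luciferase read with Bright-Glo. Inhibition expressed as % of untreated control, with cytotoxicity run in parallel. CI and DRI derived by the Chou–Talalay median-effect method.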

Hepatitis C virus [3] = experiment: Antiviral activity against Hepatitis C virus genotype 1b Con 1 infected in human HuH7 cells at 160 nM after 72 hrs by luciferase assay in presence of 0.08 nM daclatasvir; type: functional, Hepacivirus hominis, Huh-7; in short: as §2
Hepatitis C virus [4] = experiment: Antiviral activity against Hepatitis C virus genotype 1b Con 1 infected in human HuH7 cells at 5 nM after 72 hrs by luciferase assay in presence of 120 nM sofobuvir; type: functional, Hepacivirus hominis, Huh-7; in short: as §1
Hepatitis C virus [5] = experiment: Antiviral activity against Hepatitis C virus genotype 1b Con 1 infected in human HuH7 cells at 10 nM after 72 hrs by luciferase assay in presence of 15 uM clemizole; type: functional, Hepacivirus hominis, Huh-7; in short: as §2
Hepatitis C virus [6] = experiment: Antiviral activity against Hepatitis C virus genotype 1b Con 1 infected in human HuH7 cells at 5 nM after 72 hrs by luciferase assay in presence of 240 nM sofobuvir; type: functional, Hepacivirus hominis, Huh-7; in short: as §1
Hepatitis C virus [7] = experiment: Antiviral activity against Hepatitis C virus genotype 1b Con 1 infected in human HuH7 cells at 5 nM after 72 hrs by luciferase assay in presence of 10 uM clemizole; type: functional, Hepacivirus hominis, Huh-7; in short: as §1
Hepatitis C virus [8] = experiment: Antiviral activity against Hepatitis C virus genotype 1b Con 1 infected in human HuH7 cells at 5 nM after 72 hrs by luciferase assay in presence of 30 nM sofobuvir; type: functional, Hepacivirus hominis, Huh-7; in short: as §1
Hepatitis C virus [9] = experiment: Antiviral activity against Hepatitis C virus genotype 1b Con 1 infected in human HuH7 cells at 80 nM after 72 hrs by luciferase assay in presence of 24 nM simeprevir; type: functional, Hepacivirus hominis, Huh-7; in short: as §1
Hepatitis C virus [10] = experiment: Antiviral activity against Hepatitis C virus genotype 1b Con 1 infected in human HuH7 cells at 20 nM after 72 hrs by luciferase assay in presence of 60 nM sofobuvir; type: functional, Hepacivirus hominis, Huh-7; in short: as §1
Hepatitis C virus [11] = experiment: Antiviral activity against Hepatitis C virus genotype 1b Con 1 infected in human HuH7 cells at 2.5 nM after 72 hrs by luciferase assay in presence of 24 nM simeprevir; type: functional, Hepacivirus hominis, Huh-7; in short: as §2
Hepatitis C virus [12] = experiment: Antiviral activity against Hepatitis C virus genotype 1b Con 1 infected in human HuH7 cells at 80 nM after 72 hrs by luciferase assay in presence of 20 uM clemizole; type: functional, Hepacivirus hominis, Huh-7; in short: as §1
Hepatitis C virus [13] = experiment: Antiviral activity against Hepatitis C virus genotype 1b Con 1 infected in human HuH7 cells at 2.5 nM after 72 hrs by luciferase assay in presence of 0.08 nM daclatasvir; type: functional, Hepacivirus hominis, Huh-7; in short: as §2
Hepatitis C virus [14] = experiment: Antiviral activity against Hepatitis C virus genotype 1b Con 1 infected in human HuH7 cells at 80 nM after 72 hrs by luciferase assay in presence of 17.5 uM clemizole; type: functional, Hepacivirus hominis, Huh-7; in short: as §1
Hepatitis C virus [15] = experiment: Antiviral activity against Hepatitis C virus genotype 1b Con 1 infected in human HuH7 cells at 2.5 nM after 72 hrs by luciferase assay in presence of 15 uM clemizole; type: functional, Hepacivirus hominis, Huh-7; in short: as §2
Hepatitis C virus [16] = experiment: Antiviral activity against Hepatitis C virus genotype 1b Con 1 infected in human HuH7 cells at 5 nM after 72 hrs by luciferase assay in presence of 3 nM simeprevir; type: functional, Hepacivirus hominis, Huh-7; in short: as §1
Hepatitis C virus [17] = experiment: Antiviral activity against Hepatitis C virus genotype 1b Con 1 infected in human HuH7 cells at 2.5 nM after 72 hrs by luciferase assay in presence of 3 nM simeprevir; type: functional, Hepacivirus hominis, Huh-7; in short: as §2
Hepatitis C virus [18] = experiment: Antiviral activity against Hepatitis C virus genotype 1b harboring M423I NS5B (thumb 2) mutation transfected in human HuH7 cells after 72 hrs by luciferase assay; type: functional, cell-based, Hepacivirus hominis; conditions: Huh-7, 72 h
In short: (§3)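 Huh-7 cells were transiently electroporated with genotype 1b replicon RNA carrying the specified mutation and plated at 10000 cells/well. Compounds were added at 0.5% DMSO final for 72 h at 37°C. Read-out was Bright-Glo luciferase. EC50 is the mean of two independent runs within 2-fold of each other. A reference drug EC50 was measured alongside each mutant replicon to validate it.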

Hepatitis C virus [19] = experiment: Antiviral activity against Hepatitis C virus genotype 1b harboring Y93H NS5A mutation transfected in human HuH7 cells after 72 hrs by luciferase assay; type: functional, cell-based, Hepacivirus hominis; conditions: Huh-7, 72 h; in short: as §3
Hepatitis C virus [20] = experiment: Antiviral activity against Hepatitis C virus genotype 1b Con 1 infected in human HuH7 cells at 40 nM after 72 hrs by luciferase assay in presence of 0.16 nM daclatasvir; type: functional, Hepacivirus hominis, Huh-7; in short: as §1
Hepatitis C virus [21] = experiment: Antiviral activity against Hepatitis C virus genotype 1b Con 1 infected in human HuH7 cells at 80 nM after 72 hrs by luciferase assay in presence of 30 nM sofobuvir; type: functional, Hepacivirus hominis, Huh-7; in short: as §1
Hepatitis C virus [22] = experiment: Antiviral activity against Hepatitis C virus genotype 1b Con 1 infected in human HuH7 cells at 2.5 nM after 72 hrs by luciferase assay in presence of 10 uM clemizole; type: functional, Hepacivirus hominis, Huh-7; in short: as §2
Hepatitis C virus [23] = experiment: Antiviral activity against Hepatitis C virus genotype 1b Con 1 infected in human HuH7 cells at 5 nM after 72 hrs by luciferase assay in presence of 0.04 nM daclatasvir; type: functional, Hepacivirus hominis, Huh-7; in short: as §1
Hepatitis C virus [24] = experiment: Antiviral activity against Hepatitis C virus genotype 1b Con 1 infected in human HuH7 cells at 160 nM after 72 hrs by luciferase assay in presence of 2160 nM sofobuvir; type: functional, Hepacivirus hominis, Huh-7; in short: as §2
Hepatitis C virus [25] = experiment: Antiviral activity against Hepatitis C virus genotype 1b Con 1 infected in human HuH7 cells at 10 nM after 72 hrs by luciferase assay in presence of 7.5 uM clemizole; type: functional, Hepacivirus hominis, Huh-7; in short: as §2
Hepatitis C virus [26] = experiment: Antiviral activity against Hepatitis C virus genotype 1b harboring H94R mutation transfected in human HuH7 cells after 72 hrs by luciferase assay; type: functional, cell-based, Hepacivirus hominis; conditions: Huh-7, 72 h; in short: as §3
Hepatitis C virus [27] = experiment: Antiviral activity against Hepatitis C virus genotype 1b Con 1 infected in human HuH7 cells at 5 nM after 72 hrs by luciferase assay in presence of 12.5 uM clemizole; type: functional, Hepacivirus hominis, Huh-7; in short: as §1

O=C(c1nc2scc(C3CC3)n2c1Cl)N1CCN(C2CCCC2)C(=O)C1
CI (Hepatitis C virus [1]): 0.6
CI (Hepatitis C virus [2]): 0.65
CI (Hepatitis C virus [3]): 0.42
CI (Hepatitis C virus [4]): 0.82
CI (Hepatitis C virus [5]): 1.05
CI (Hepatitis C virus [6]): 0.74
CI (Hepatitis C virus [7]): 0.75
CI (Hepatitis C virus [8]): 0.77
CI (Hepatitis C virus [9]): 0.87
CI (Hepatitis C virus [10]): 0.78
CI (Hepatitis C virus [11]): 1.31
CI (Hepatitis C virus [12]): 1.41
CI (Hepatitis C virus [13]): 0.66
CI (Hepatitis C virus [14]): 1.11
CI (Hepatitis C virus [15]): 1.17
CI (Hepatitis C virus [16]): 1.22
CI (Hepatitis C virus [17]): 1.26
EC50 (Hepatitis C virus [18]): 9 nM
EC50 (Hepatitis C virus [19]): 14 nM
CI (Hepatitis C virus [20]): 0.64
CI (Hepatitis C virus [21]): 0.91
CI (Hepatitis C virus [22]): 0.87
CI (Hepatitis C virus [23]): 0.89
CI (Hepatitis C virus [24]): 0.3
CI (Hepatitis C virus [25]): 0.54
EC50 (Hepatitis C virus [26]): 3980 nM
CI (Hepatitis C virus [27]): 0.71
